Screens as filed in PubChem BioAssay.
T cell HTS: modulates CD8 T cell binding to vesicles. 2C CD8+ T cell-vesicle binding, flow cytometry; hits give low values. response (vesicle binding), % at 7 µM. 0.068% of 330,000 active;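 active = response, share of CD8 T cells binding vesicles, and their 90th percentile fluorescence all below set limits, cut at about 80% in these data, passing the limit was not always enough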;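 also: values below 100% mean blocked vesicle binding to the CD8+ T cells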
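Material: 2C TCR transgenic mouse naive CD8+ T cells, MACS-purified. Also added: QL9-charged Drosophila Ld/ICAM-1/B7-1 vesicles. Timing: binding 1.5 h at 37 °C. Measured by: high-throughput flow cytometry with anti-B7-1 and anti-CD8 staining. Read-out: percent CD8+ FL2 mean versus row control. Controls: Unloaded micro-vesicles (low), QL9 vesicles with 0.7% DMSO (high).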
LANA-H2A inh: blocks KSHV LANA binding to histone H2A/H2B; cell-free LANA-H2A/H2B peptide, fluorescence polarization; inhibition, % (test concentration not listed); 0.6% of 320,000 active; in the data active = inhibition mostly above about 10%, no sharp cut-off; inactive = mostly below about 6.7%
Target sequence (Q9QR71 whole entry, looked up): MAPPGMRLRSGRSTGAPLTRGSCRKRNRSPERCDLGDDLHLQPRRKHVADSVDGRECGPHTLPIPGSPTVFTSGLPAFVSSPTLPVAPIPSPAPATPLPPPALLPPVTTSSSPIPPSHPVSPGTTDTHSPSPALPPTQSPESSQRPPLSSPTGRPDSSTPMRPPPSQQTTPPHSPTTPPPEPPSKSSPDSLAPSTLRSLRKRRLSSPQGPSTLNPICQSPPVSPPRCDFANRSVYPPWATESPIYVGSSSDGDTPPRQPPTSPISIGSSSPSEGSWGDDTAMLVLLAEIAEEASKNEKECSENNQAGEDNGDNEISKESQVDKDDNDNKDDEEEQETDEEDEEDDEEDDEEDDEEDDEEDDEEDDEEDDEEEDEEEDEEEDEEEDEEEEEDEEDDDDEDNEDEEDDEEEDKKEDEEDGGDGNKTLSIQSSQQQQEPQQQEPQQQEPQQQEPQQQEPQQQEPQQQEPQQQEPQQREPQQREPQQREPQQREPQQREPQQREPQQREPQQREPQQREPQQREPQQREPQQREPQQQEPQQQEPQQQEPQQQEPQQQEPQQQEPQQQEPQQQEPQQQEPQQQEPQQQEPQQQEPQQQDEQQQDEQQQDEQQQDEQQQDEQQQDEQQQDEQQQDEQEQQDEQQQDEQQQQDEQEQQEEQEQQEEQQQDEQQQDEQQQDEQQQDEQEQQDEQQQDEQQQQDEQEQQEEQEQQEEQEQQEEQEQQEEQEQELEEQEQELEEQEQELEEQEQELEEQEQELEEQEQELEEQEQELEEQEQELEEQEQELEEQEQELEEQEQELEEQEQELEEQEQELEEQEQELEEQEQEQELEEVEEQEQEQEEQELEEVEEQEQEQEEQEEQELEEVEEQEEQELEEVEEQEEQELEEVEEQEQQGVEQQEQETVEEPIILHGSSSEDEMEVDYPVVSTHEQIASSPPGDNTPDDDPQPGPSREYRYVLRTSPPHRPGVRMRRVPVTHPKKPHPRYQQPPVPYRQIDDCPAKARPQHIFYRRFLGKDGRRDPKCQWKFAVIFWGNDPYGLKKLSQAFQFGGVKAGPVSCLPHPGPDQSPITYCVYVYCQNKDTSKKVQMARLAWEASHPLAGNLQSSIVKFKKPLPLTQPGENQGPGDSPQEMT
HDAC3 inh: human HDAC3 inhibition; O15379; recombinant HDAC3, fluorogenic peptide/trypsin coupled, fluorescence; inhibition, % at 8.3 µM; 0.15% of 320,000 active; AID 2718; in the data active = inhibition above about 26%, passing the limit was not always enough; inconclusive = no clear call, values can overlap the other calls
Arr AP2 block: human beta-arrestin and AP2 interaction inhibition; FITC-arrestin peptide / GST-AP2 beads, flow cytometry; AP2 beta2 appendage carries R879A mutation; inhibition, % at 10 µM; 0.31% of 340,000 active;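 active = inhibition above a set limit, near 3 SD of compounds lacking own fluorescence, cut at about 54% in these data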;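 also: plate controls were DMSO wells for no effect and 5 µM unlabelled arrestin peptide for full effect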
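test system = AP2 appendage R879A on GSH beads | buffer or medium = PBS plus Tween 20 (0.05%) and BSA (0.1%) | incubation = 12 min plus 1 h, RT | detection = bead flow cytometry, FITC channel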
DSG3 Ab inh: blocks pemphigus antibody binding to human desmoglein-3 | 0.48% of 310,000 active | P32926 | binding (percent of control), % at 10 µM | DSG3-coupled beads, scFv-anti-DSG3-GFP binding, flow cytometry; hits give low values;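 active = binding more than 3 SD below its plate's average and above zero; inconclusive = below that plate limit but binding exactly zero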;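 also: hits lower antibody fragment binding to DSG3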
Starred values were filed as active, the others as inactive; i = inactive; u = inconclusive; x = not tested or not shown; + = active, no number. This is a sample that favours compounds with a hit; in the whole collection about 1.5% have one here.

SMILES	T cell HTS	LANA-H2A inh	HDAC3 inh	Arr AP2 block	DSG3 Ab inh
CC(C)(C)N1C(=O)[C@H]2[C@@H](c3ccc(Br)cc3)N3C(=O)N(c4ccccc4)C(=O)[C@@]3(C)[C@H]2C1=O	231	1	u	-15	97
Cc1ccc(N2CC(C(=O)Nc3ccc(N4CCOCC4)cc3)CC2=O)cc1C (stereo not drawn)	230	3	-5	-3	-0.9*
COc1cc(OC)cc(C2C(C#N)=C(N)Oc3n[nH]c(-c4cccnc4)c32)c1 (stereo not drawn)	260	-1	-2	3	85
CCOc1ccc(Nc2ncnc3c2cnn3Cc2ccccc2)cc1	246	2	3	18	99
COc1ccc(CC(=O)N2CCC3(CC2)NCCc2[nH]cnc23)cc1	277	-2	-10	-4	x
COc1ccc(CCc2ccc3cc(OC)ccc3n2)cc1	x	x	x	54	90
C[C@H](CO)N1C[C@H](C)[C@H](CN(C)S(C)(=O)=O)Oc2c(cccc2N(C)C)C1=O	826	-3	-6	25	107
COc1ccc(S(=O)(=O)N2CCOC2CNC(=O)C(=O)NCCN2CCOCC2)cc1 (stereo not drawn)	93	-3	2	-4	101
Cc1ccc(-c2nc(N)s[n+]2-c2ccccc2)cc1	190	-13	62*	26	81
O=C(Oc1oc(-c2ccco2)nc1C=Nc1ccccc1)c1ccco1	228	-5	90*	-13	x
O=C(COc1ccc([N+](=O)[O-])cc1)Nc1ccc(N2CCN(C(=O)c3ccco3)CC2)cc1	328	28*	0	6	102
O=C(NCc1ccc2c(c1)OCO2)c1nc(Cn2cc([N+](=O)[O-])cn2)no1	260	2	4	1	95
CCCCOc1ccc(/C=C2/Sc3ccccc3C2=O)cc1	191	-17	0	0	79
COc1ccccc1-c1ccc(=O)n(CC(=O)NCc2ccco2)n1	222	37*	0	5	96
CC1CC1C(=O)N(C)CC(=O)Nc1ccccc1Br (stereo not drawn)	276	4	1	8	102
Cc1ccc(S(=O)(=O)N(C)CC(=O)NNC(=O)CCS(=O)(=O)c2ccccc2)cc1	222	-3	-3	13	108
CCCCn1nnc(NC(=S)NC(=O)c2ccc(OCC)c([N+](=O)[O-])c2)n1	320	1	1	-9	106
C/C=C/c1ccc(OCCCCN2CC(C)CC(C)C2)c(OC)c1 (stereo not drawn)	119	195*	1	0	101
C=CCn1c(O)c(C2=c3ccccc3=NC2=O)s/c1=N/c1nccs1	395	-2	4	1	81*
CCOc1ccc(NS(=O)(=O)c2cc(C(=O)NCC3CCCO3)ccc2Cl)cc1 (stereo not drawn)	262	x	x	27	100
Cc1ccc(NC(=O)Nc2cnccn2)cc1Cl	221	1	0	1	101
CCOC(=O)C(C(=O)OCC)C(c1ccccc1)N1CCN(c2ccccc2)CC1 (stereo not drawn)	x	x	x	4	121
Cc1cccc(CNc2ccc(S(=O)(=O)N3CCCCC3)cc2)c1	863	-2	8	-6	98
O=S(=O)(Nc1ccc(S(=O)(=O)Nc2nccs2)cc1)c1ccc(Br)cc1	276	-5	43*	5	x
O=c1c(-c2ccccc2)c(O)c2cccc3c2n1CCC3	363	20*	-10	-1	111
SMILES	T cell HTS	LANA-H2A inh	HDAC3 inh	Arr AP2 block	DSG3 Ab inh
CC1CCCC(C)N1C(=O)c1cc2ncc(CCCl)cn2n1 (stereo not drawn)	224	13*	-2	-3	107
COc1cc(CCNC2=CC(=O)c3ncccc3C2=O)ccc1O	x	x	x	-25	78
O=C(CCNC(=O)c1ccc(Br)cc1)Nc1ccc(S(=O)(=O)N2CCOCC2)cc1	235	-1	-1	-3	x
COc1ccc(CC(C)Nc2cccc(SC)c2)cc1 (stereo not drawn)	638	-5	5	-10	117
O=C(NCc1ccc(Cl)cc1)C(=O)c1cn(CC(=O)N2CCOCC2)c2ccccc12	301	-6	2	-12	x
Cc1nc(NC(=O)/C=C/c2ccccc2)sc1C(=O)Nc1ccccc1Cl	715	5	-6	7	78*
COc1ccc(OCC(=O)Nc2ccc(N3CCN(C(=O)c4ccco4)CC3)cc2)cc1	180	-4	6	-26	109
CN(CCOC(=O)c1ccccc1)Cc1ccccc1	272	1	-1	2	x
COCCCn1c(=O)/c(=C\c2ccc(OC(F)F)c(OC)c2)s/c1=C(/C#N)C(N)=O	285	29*	0	-18	102
O=C(Cn1cc(C(F)(F)F)ccc1=O)Nc1cccc(S(=O)(=O)N2CCOCC2)c1	210	22*	-1	15	107
O=C1CCN2C=Nc3cccc4ccc1c2c34	69	114*	-1	12	109
O=C(CCc1c[nH]c2ccccc12)NC(Cc1ccccc1)C(=O)O (stereo not drawn)	425	-1	7	26	92
Cc1ccc(S(=O)(=O)ON2C(=O)c3ccccc3C2=O)c(C)c1	371	0	59*	-1	97
COc1ccc(NC(=O)CSc2nnnn2Cc2ccccc2)cc1	420	2	-7	-7	65*
CCOc1ccc2cc(C#N)c(SCC(=O)NC(C)CC)nc2c1 (stereo not drawn)	377	34*	-3	x	x
COc1ccc(NC(=O)CN(C)S(=O)(=O)c2ccc(Br)s2)cc1OC	207	6	-3	6	110
CCN(C[C@H]1N[C@@](CC)(C(=O)OC)[C@H]2C(=O)N(Cc3ccccc3)C(=O)[C@@H]12)C(=O)Nc1ccc(C(F)(F)F)cc1	265	+	0	35	95
Cc1ccc2nc(N/N=C/c3ccccc3C#N)nc(-c3ccccc3)c2c1	282	-1	2	25	97
COc1cc(OC)cc(C(=O)NC(C)CNc2ccc(Cl)cc2[N+](=O)[O-])c1 (stereo not drawn)	244	2	-10	-17	100
CC(C)N1CC=C2C(C#N)=C(N)C(C#N)(C#N)C(c3ccccc3)C2C1 (stereo not drawn)	805	+	-16	29	x
COc1ccc2c(c1)-c1c(sn(-c3ccc(OC)c(OC)c3)c1=S)C(C)(C)N2	70*	-1	1	1	100
O=C(O)C1=C[C@@H](c2ccc(C(F)(F)F)cc2)C[C@@H](OCc2ccc(CO)cc2)O1	347	1	34*	3	102
O=S(=O)(NC1CCCCCC1)c1cccc2cccnc12	336	182*	2	21	99
CCOc1cc(/C=C2\CCCc3c2nc2ccccc2c3C(=O)O)ccc1OC	422	85*	4	14	91
O=C(Nc1ccc(S(=O)(=O)N2CCOCC2)cc1)c1ccccc1	588	7	6	5	94
